Measured values: paper PMC7790123 (Psychopharmacology, 2020)

Assays:
rats = assay: Attentional set-shifting task; format: in vivo, rat; conditions: 15 mg/kg ip, male rats, dosed 1 h before testing, vs vehicle
How it was run: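 Rats were handled 1 min at least three times in the week before testing. The test compound was suspended in 0.1% Tween80, 0.1% silicone antifoam and 1% methylcellulose in water and given ip at 5 mL/kg, 1 h before testing. Over four days: pre-habituation, habituation, training, then a single test of seven discriminations (SD, CD, CDR, ID, IDR, ED, EDR). The first four trials were unscored; criterion was six consecutive correct. Analysis: two-way repeated-measures ANOVA with Tukey post hoc.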

COMT = target: T1, COMT (Rattus norvegicus, UniProt P22734); assay: Frontal cortex microdialysis: DA, HVA and DOPAC in extracellular fluid; format: in vivo; conditions: 20 min samples for 2 h after dosing, vs vehicle
T1 sequence (P22734 44-264 limits assumed): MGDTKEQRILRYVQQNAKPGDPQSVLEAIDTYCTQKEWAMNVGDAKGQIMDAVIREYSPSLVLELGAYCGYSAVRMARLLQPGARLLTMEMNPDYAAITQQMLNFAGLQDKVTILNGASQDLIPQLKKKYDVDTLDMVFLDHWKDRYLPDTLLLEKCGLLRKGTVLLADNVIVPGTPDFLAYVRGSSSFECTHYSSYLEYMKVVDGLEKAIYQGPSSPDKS

[1] = Drug concentration in free plasma and CSF after dosing; format: in vivo, rat; conditions: for Drug Concentration CSF: 15 mg/kg ip
How it was run: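 After 1 h acclimation, rats received vehicle or test compound, suspended in 0.1% Tween80, 0.1% silicone antifoam and 1% methylcellulose in water, given ip at 5 mL/kg. At 1 or 4 h, rats were anaesthetised with isoflurane and sampled. Blood was spun at 2000 g, 4°C, 10 min for plasma. CSF and plasma were stored at −80°C, then compound levels were measured by LC-MS/MS.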

[2] = male, rat, plasma (free, unbound concentration), intraperitoneal, 15 mg/kg

Drug Concentration CSF ([1]; female rats, 4 h): BLQ
Drug Concentration CSF ([1]; male rats, 1 h): BLQ
Drug Concentration CSF ([1]; male rats, 4 h): BLQ
concentration at 4 h ([1]; female, rat, plasma (free, unbound concentration), intraperitoneal, 15 mg/kg): 10 nM
concentration at 1 h [1, 2]: 35 nM
concentration at 4 h [1, 2]: 4 nM
SMILES: Cc1ccc(C(=O)c2cc(O)c(O)c([N+](=O)[O-])c2)cc1 [Tolcapone, tolcapone]
ASST performance (trials to criterion), ED stage (rats): improved ED stage performance
extracellular DOPAC concentration, frontal cortex (COMT): significantly increased DOPAC for the 40–120-min time points
extracellular HVA concentration, frontal cortex (COMT): significantly decreased HVA for the 40–120-min time points
